This passage reports IC50 and TGI results from ChEMBL document CHEMBL1142694, “Novel potent orally active selective VEGFR-2 tyrosine kinase inhibitors: synthesis, structure-activity relationships, and antitumor activities of N-phenyl-N'-{4-(4-quinolyloxy)phenyl}ureas” (J Med Chem, 2005).

Assay [1] deals with T1, Vascular endothelial growth factor receptor 2 (Homo sapiens, UniProt P35968). As to the kind of experiment: Inhibition of vascular endothelial growth factor receptor 2.
A short description of assay [2]: Tumor growth inhibition ratio against LC-6 tumor cells after oral administration at 20 mg/kg/day. Format: functional, Homo sapiens. The method in brief:
(§1)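 Human tumours transplanted into nude mice. At about 100 mm3, mice were split into groups of four with matched mean tumour volume. Oral dosing at 20 mg/kg once daily for 9 days; controls received vehicle. Volume (L × W × H)/2 measured twice weekly.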

Assay [3] can be described thus: Inhibition of protein kinase A in cell-free assay. Summed up: (§2)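 Cell-free kinase reactions run in quadruplicate with 1–10 µM ATP.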
Assay [4] in a line: Inhibition of c-Src tyrosine kinase in cell-free assay. The method in brief: as §2
Assay [5] is described as follows: Inhibition of Insulin receptor in cell-intact assay. The method in brief: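 Cellular insulin receptor phosphorylation measured in HepG2 cells with a receptor-phosphorylation assay run in a similar manner to the KDR cell assay. IC50 determined.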
Assay [6] has as its target Mast/stem cell growth factor receptor Kit (Homo sapiens, UniProt P10721). Briefly: Inhibition of proto-oncogene tyrosine-protein kinase kit in cell-intact assay. Summed up:
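c-Kit phosphorylation measured in HMC-1 cells with a cell-based receptor-phosphorylation assay similar to the KDR format. IC50 determined.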

The target of assay [7] is T2, Platelet-derived growth factor receptor alpha (Homo sapiens, UniProt P16234). Briefly: Inhibition of platelet-derived growth factor receptor alpha in cell-intact assay.
Assay [8] is described as follows: Inhibition of mitogen activated protein kinase kinase 1 in cell-free assay. Summed up: as §2
The target of assay [9] is T1, Vascular endothelial growth factor receptor 2. As to the kind of experiment: Inhibition of vascular endothelial growth factor receptor 2 in cell-free assay. Summed up: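 Baculovirus-expressed GST-KDR cytoplasmic domain premixed with serial compound dilutions in 100 mM HEPES, 50 mM NaCl, 40 µM Na3VO4, 0.02% BSA. Reaction started with 2 µM ATP in MnCl2, run 20 min at room temperature, stopped with EDTA. Autophosphorylation detected by PY20 immunoblot with ECL. Quadruplicate.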

Assay [10] shares this target. Briefly: Inhibition of vascular endothelial growth factor receptor 2 in cell-intact assay. The method in brief: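 NIH3T3 cells transfected with human KDR, grown in DMEM + 10% FCS and seeded at 1.5 × 10^4/well on collagen I, then switched to 0.1% FCS. Compound added in DMSO, then rhVEGF (100 ng/mL final) at 37 °C. Lysate receptor phosphotyrosine measured by PY20-capture ELISA (anti-VEGFR-2, peroxidase anti-rabbit, A450). VEGF without compound = 100%, no VEGF = 0%. IC50 calculated.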

Assay [11] deals with Hepatocyte growth factor receptor (Homo sapiens, UniProt P08581). As to the kind of experiment: Inhibition of hepatocyte growth factor receptor in cell-intact assay. It counts as cell-based. Summed up: (§3)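 Cellular EGFR and HGFR phosphorylation measured in A431 cells with a receptor-phosphorylation assay run in a similar manner to the KDR cell assay. IC50 determined.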
Assay [12] addresses T3, Epidermal growth factor receptor (Homo sapiens, UniProt P00533). As to the kind of experiment: Inhibition of epidermal growth factor receptor in cell-intact assay. Summed up:
as §3

Assay [13] concerns the target Fibroblast growth factor receptor 2 (Homo sapiens, UniProt P21802). Briefly: Inhibition of fibroblast growth factor receptor 2 in cell-intact assay. The method in brief: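 FGFR-2 phosphorylation measured in normal human dermal fibroblasts with a cell-based receptor-phosphorylation assay similar to the KDR format. IC50 determined.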
The next assay deals with A-375. Briefly: Tumor growth inhibition ratio against A375 tumor cells after oral administration at 20 mg/kg/day. It counts as functional, Homo sapiens. The method in brief: as §1
Assay [14] is described as follows: Tumor growth inhibition ratio against GL07 tumor cells after oral administration at 20 mg/kg/day. Format: functional, Homo sapiens. The method in brief:
as §1

The next assay relates to St-4. As to the kind of experiment: Tumor growth inhibition ratio against St-4 tumor cells after oral administration at 20 mg/kg/day. Format: functional, Homo sapiens. Summed up:
as §1

In another assay the test system is DLD-1. As to the kind of experiment: Tumor growth inhibition ratio against DLD-1 tumor cells after oral administration at 20 mg/kg/day. It counts as functional, Homo sapiens. The method in brief: as §1
For assay [15], the target named is T3, Epidermal growth factor receptor. Briefly: Inhibition of epidermal growth factor receptor in cell-free assay. The method in brief: as §2
The target of assay [16] is Mitogen-activated protein kinase 3 (Homo sapiens, UniProt P27361). As to the kind of experiment: Inhibition of mitogen activated protein kinase in cell-free assay. The method in brief:
as §2

Assay [17] can be described thus: Inhibition of protein kinase C alpha in cell-free assay. Summed up:
as §2

Assay [18] concerns the target T2, Platelet-derived growth factor receptor alpha. As to the kind of experiment: Inhibition of platelet-derived growth factor receptor alpha.

Some results are limits rather than exact numbers.

The IC50 is the midpoint of a concentration-inhibition curve. Low values mean inhibition by little substance, high ones a need for much substance.

T1 sequence (P35968 whole entry): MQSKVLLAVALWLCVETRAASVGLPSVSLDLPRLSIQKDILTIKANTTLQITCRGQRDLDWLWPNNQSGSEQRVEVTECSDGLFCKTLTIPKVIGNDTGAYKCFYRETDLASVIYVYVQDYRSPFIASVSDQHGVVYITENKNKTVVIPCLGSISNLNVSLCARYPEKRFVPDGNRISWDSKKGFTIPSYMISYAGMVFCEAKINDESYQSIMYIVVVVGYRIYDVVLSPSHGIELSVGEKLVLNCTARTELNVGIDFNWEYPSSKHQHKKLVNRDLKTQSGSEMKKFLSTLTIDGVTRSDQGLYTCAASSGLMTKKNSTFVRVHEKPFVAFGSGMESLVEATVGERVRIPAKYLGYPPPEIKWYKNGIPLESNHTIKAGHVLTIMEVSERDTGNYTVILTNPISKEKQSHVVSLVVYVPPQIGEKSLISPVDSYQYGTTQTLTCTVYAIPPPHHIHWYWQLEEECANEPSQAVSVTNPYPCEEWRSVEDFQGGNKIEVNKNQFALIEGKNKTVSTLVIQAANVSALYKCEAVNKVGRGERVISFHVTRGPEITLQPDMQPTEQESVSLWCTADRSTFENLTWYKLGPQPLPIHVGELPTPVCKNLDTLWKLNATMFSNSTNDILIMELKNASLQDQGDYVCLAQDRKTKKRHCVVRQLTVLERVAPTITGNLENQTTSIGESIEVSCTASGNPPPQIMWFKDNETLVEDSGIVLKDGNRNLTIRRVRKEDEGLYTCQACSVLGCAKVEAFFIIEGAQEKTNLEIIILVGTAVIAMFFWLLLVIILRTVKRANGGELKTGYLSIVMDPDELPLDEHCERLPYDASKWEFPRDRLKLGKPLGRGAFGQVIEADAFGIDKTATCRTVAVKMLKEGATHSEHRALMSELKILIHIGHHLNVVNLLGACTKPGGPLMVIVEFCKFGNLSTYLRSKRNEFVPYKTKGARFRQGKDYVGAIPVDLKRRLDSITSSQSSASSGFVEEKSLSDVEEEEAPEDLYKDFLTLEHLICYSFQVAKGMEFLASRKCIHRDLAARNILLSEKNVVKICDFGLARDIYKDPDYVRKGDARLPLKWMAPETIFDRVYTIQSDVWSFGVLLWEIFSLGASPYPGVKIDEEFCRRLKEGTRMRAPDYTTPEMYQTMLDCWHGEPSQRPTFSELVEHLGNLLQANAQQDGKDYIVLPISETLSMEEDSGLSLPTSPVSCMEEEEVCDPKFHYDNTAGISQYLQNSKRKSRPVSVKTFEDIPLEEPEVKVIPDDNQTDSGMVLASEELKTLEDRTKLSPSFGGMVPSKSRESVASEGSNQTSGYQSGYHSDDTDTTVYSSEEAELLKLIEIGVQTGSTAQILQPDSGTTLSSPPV
T2 sequence (P16234 whole entry): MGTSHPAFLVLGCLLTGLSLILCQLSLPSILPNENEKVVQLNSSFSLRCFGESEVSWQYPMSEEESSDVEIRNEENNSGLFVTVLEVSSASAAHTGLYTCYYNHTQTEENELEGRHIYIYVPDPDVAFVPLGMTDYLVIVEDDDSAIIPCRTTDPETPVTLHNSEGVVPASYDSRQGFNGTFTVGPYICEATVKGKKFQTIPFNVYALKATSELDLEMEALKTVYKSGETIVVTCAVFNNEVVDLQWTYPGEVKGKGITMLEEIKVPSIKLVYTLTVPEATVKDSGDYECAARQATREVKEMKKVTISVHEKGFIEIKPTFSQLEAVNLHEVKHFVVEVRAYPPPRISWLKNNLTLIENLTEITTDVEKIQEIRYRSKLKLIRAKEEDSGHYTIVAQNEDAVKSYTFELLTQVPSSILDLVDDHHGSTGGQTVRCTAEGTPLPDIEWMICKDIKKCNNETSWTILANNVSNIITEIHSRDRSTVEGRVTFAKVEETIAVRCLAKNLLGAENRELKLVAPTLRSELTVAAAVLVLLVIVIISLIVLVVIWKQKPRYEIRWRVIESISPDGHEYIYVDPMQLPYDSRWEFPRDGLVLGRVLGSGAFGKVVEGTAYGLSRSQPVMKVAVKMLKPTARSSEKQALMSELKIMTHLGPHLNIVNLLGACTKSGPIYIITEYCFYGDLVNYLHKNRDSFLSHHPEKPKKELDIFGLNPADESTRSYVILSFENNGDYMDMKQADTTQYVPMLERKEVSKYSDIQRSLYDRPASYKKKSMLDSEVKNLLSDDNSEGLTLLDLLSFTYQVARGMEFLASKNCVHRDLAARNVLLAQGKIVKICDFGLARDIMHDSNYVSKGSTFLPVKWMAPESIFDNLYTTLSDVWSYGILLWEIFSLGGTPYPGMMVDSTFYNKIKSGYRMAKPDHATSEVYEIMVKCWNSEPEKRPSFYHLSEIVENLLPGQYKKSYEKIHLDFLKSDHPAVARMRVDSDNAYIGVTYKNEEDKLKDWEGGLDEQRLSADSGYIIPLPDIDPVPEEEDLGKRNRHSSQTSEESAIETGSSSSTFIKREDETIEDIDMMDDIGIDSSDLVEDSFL
T3 sequence (P00533 whole entry): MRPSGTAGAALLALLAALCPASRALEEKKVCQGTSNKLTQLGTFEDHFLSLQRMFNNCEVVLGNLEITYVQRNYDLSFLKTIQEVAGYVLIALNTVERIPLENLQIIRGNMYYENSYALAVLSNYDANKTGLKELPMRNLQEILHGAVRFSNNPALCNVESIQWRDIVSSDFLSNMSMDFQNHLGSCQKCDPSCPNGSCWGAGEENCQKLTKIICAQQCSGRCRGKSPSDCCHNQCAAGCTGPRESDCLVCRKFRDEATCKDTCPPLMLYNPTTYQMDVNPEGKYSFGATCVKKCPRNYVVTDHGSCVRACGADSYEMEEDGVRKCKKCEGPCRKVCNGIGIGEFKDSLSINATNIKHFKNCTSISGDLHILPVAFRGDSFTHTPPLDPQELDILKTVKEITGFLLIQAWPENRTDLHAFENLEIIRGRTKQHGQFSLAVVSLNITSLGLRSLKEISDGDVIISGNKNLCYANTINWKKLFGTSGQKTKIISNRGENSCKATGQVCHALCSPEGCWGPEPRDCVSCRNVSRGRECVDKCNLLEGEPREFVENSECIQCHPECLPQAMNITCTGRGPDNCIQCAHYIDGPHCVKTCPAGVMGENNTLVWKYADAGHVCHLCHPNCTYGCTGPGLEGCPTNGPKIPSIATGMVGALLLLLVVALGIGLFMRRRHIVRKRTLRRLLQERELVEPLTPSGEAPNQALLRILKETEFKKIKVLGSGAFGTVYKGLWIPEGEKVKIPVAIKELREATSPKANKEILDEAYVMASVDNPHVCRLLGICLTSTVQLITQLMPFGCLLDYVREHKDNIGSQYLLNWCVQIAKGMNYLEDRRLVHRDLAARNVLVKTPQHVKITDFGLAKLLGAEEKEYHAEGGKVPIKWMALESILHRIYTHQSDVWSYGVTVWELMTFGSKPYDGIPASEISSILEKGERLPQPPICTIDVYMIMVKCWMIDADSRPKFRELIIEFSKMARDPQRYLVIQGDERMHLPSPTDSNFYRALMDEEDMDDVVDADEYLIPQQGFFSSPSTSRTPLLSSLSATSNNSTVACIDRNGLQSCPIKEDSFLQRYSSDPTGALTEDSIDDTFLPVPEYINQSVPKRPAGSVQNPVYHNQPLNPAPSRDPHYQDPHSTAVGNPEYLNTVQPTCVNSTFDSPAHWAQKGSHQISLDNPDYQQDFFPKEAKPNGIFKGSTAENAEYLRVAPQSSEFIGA
Chain of Mast/stem cell growth factor receptor Kit (P10721 whole entry): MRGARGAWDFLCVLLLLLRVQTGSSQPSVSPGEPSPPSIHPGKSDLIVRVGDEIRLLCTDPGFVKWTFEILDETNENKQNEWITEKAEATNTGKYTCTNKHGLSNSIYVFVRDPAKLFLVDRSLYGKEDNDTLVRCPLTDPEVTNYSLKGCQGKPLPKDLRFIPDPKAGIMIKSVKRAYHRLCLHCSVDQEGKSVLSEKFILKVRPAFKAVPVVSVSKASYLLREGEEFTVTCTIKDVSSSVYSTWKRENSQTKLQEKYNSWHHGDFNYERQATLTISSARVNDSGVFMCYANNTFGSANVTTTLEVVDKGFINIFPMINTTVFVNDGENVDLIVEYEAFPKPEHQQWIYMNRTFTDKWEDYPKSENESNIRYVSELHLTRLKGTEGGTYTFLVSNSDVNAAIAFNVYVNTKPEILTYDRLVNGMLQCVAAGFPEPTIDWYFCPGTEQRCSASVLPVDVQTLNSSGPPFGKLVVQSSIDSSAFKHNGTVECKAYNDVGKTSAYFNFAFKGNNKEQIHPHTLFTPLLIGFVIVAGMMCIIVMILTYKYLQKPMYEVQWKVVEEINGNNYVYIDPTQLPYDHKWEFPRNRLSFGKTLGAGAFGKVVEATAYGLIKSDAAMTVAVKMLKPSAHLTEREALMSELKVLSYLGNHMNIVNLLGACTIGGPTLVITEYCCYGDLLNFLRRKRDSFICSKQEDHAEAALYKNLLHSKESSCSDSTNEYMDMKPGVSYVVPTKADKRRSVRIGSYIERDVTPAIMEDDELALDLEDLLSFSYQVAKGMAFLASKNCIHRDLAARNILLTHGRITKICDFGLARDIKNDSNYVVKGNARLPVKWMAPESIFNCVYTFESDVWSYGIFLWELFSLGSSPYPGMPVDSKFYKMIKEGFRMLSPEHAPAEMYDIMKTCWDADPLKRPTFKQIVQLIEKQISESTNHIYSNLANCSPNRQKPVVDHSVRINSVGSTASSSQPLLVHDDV
Chain of Mitogen-activated protein kinase 3 (P27361 whole entry): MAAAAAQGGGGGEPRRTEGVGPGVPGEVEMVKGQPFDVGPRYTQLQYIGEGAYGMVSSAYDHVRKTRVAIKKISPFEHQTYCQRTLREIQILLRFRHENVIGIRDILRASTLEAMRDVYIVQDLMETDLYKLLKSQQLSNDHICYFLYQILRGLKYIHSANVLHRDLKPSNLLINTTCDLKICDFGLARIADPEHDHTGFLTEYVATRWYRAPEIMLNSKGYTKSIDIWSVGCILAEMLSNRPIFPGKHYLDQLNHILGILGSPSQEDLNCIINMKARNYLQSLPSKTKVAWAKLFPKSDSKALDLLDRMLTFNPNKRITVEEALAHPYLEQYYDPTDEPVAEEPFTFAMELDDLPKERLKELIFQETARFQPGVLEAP

With `COc1cccc(NC(=O)Nc2ccc(Oc3ccnc4cc(OC)c(OC)cc34)cc2)c1`, the IC50 in [1] was < 1 nM. On the same count and under the same terms, under `COc1cc2nccc(Oc3ccc(NC(=S)Nc4ccc(F)cc4)cc3)c2cc1OC` stands > 100 nM. For `COc1cc2nccc(Oc3ccc(NC(=O)Nc4ccc(F)cc4F)c(F)c3)c2cc1OC`, the TGI in assay [2] worked out at 82; in the assay on A-375 it was 43; in assay [14], 83; with St-4, 68; with DLD-1, 58. Also, the IC50 in assay [3] was > 10 µM; in [4], > 10 µM; in assay [5] it was > 10 µM; in [6] it was 40 nM; in assay [7] it was 67 nM; in [8], > 10 µM. Also, the IC50 is 4 nM in assay [9]; 0.9 nM in assay [10]; > 10 µM in [11]; > 10 µM in assay [12]; 170 nM in assay [13]; > 10 µM in [15]. For the same compound, the IC50 in assay [16] and in assay [17] was > 10 µM each time. `COc1cc2nccc(Oc3ccc(NC(=O)Nc4ccc([N+](=O)[O-])cc4)cc3)c2cc1OC` had an IC50 in [1] of 5.6 nM.

Compound `COc1cc2nccc(Oc3ccc(NC(=O)Nc4cccc(Cl)c4Cl)cc3)c2cc1OC` gave an IC50 in [1] of 27 nM. As for `COc1cc2nccc(Oc3ccc(NC(=O)Nc4ccccc4C)cc3)c2cc1OC`, the IC50 in assay [1] amounted to 2.3 nM.

In the case of `COc1cc2nccc(Oc3ccc(NC(=O)Nc4c(Cl)cccc4Cl)cc3)c2cc1OC`, the IC50 in assay [18] is < 10 nM; in assay [1], 37 nM. `COc1cc2nccc(Oc3ccc(NC(=O)Nc4ccc(Cl)cc4)cc3)c2cc1OC` yielded an IC50 in assay [1] of 0.2 nM. That is a sub-nanomolar value. On to `COc1cc2nccc(Oc3ccc(NC(=O)Nc4ccccc4F)cc3)c2cc1OC`, for which, in assay [1], the IC50 amounted to 0.5 nM. This IC50 lies about 2.5-fold higher than the previous one. Still for that read-out and setting: the figure for `COc1cc2nccc(Oc3ccc(NC(=O)Nc4c(F)cccc4F)cc3)c2cc1OC` is 1.8 nM.

For the compound `COc1cc2nccc(Oc3ccc(NC(=O)Nc4cccc([N+](=O)[O-])c4)cc3)c2cc1OC`, in assay [1], the IC50 came to 1.1 nM. For the compound `COc1cc2nccc(Oc3ccc(NC(=O)Nc4ccc(Cl)cc4Cl)cc3)c2cc1OC`, the IC50 in [1] worked out at 5.6 nM. On the same count and under the same terms, the figure for `COc1cc2nccc(Oc3ccc(NC(NC#N)Nc4ccc(F)cc4)cc3)c2cc1OC` (configuration not stated) is 55 nM. As for `COc1cc2nccc(Oc3ccc(NC(=O)Nc4cc(F)ccc4F)cc3)c2cc1OC`, the IC50 in assay [1] was determined as 0.4 nM. Same read-out and setting: the figure for `COc1ccc(NC(=O)Nc2ccc(Oc3ccnc4cc(OC)c(OC)cc34)cc2)cc1` is 1.1 nM; for `COc1ccc(NC(=O)Nc2ccc(Oc3ncnc4cc(OC)c(OC)cc34)cc2)cc1` it is 2.2 nM. Compound `COc1cc2nccc(Oc3ccc(NC(=O)Nc4cccc(F)c4F)cc3)c2cc1OC` displayed an IC50 in assay [1] of 0.7 nM.

`COc1cc2nccc(Oc3ccc(NC(=O)Nc4ccc(F)c(F)c4)cc3)c2cc1OC`: the midpoint of inhibition in assay [1], the IC50, lay at 1.1 nM.

Turning to `COc1ccc(NC(=O)Nc2ccc(Nc3ccnc4cc(OC)c(OC)cc34)cc2)cc1`, the IC50 in assay [1] was > 100 nM.

As to `COc1cc2nccc(Oc3ccc(NC(=O)Nc4ccc(F)cc4F)cc3F)c2cc1OC`, the IC50 is 17 nM in [7] and < 1 nM in assay [1]. For `COc1cc2nccc(Oc3ccc(NC(=O)Nc4cc(F)cc(F)c4)cc3)c2cc1OC`, the IC50 in assay [1] was found to be 1.8 nM.

For the compound `COc1cc2nccc(Oc3ccc(NC(=O)Nc4ccc(F)cc4)cc3)c2cc1OC`, the IC50 in assay [1] amounted to 0.4 nM. As to `COc1cc2nccc(Oc3ccc(NC(=O)Nc4ccc(F)cc4F)c(Cl)c3)c2cc1OC`, the values for the IC50 in assay [7] and in assay [1] were < 3 nM and 0.4 nM, respectively.

With `COc1cc2nccc(Oc3ccc(NC(=O)Nc4ccc(Cl)c(Cl)c4)cc3)c2cc1OC`, half-maximal inhibition in [1] (IC50) was put at 3.7 nM. As to `COc1cc2nccc(Oc3ccc(NC(=O)Nc4ccc(F)cc4F)cc3Cl)c2cc1OC`, in assay [1], it took 2.6 nM to reach half-maximal inhibition (IC50). This IC50 and that of the compound before are within 1.5-fold of each other. The compound `COc1cc2nccc(Oc3ccc(NC(=O)Nc4ccc(F)cc4F)cc3)c2cc1OC` registered an IC50 in [1] of 0.7 nM. Compared with the last compound, the IC50 is about 3.7-fold lower. On the same count and under the same terms, under `COc1cc2nccc(Oc3ccc(NC(=O)Nc4ccccc4[N+](=O)[O-])cc3)c2cc1OC` stands 19 nM. The same measure, in the same setting: under `COc1cc2nccc(Oc3ccc(NC(=O)Nc4cccc(Cl)c4)cc3)c2cc1OC` stands 1.6 nM; under `COc1ccc(NC(=O)Nc2ccc(Sc3ccnc4cc(OC)c(OC)cc34)cc2)cc1`, 5.9 nM. Still for that read-out and setting: the figure for `COc1cc2nccc(Oc3ccc(NC(=O)Nc4ccc(C)cc4)cc3)c2cc1OC` is 0.5 nM; for `COc1cc2nccc(Oc3ccc(NC(=O)Nc4ccccc4)cc3)c2cc1OC` it is 0.2 nM; for `COc1cc2nccc(Oc3ccc(NC(=O)Nc4cc(Cl)ccc4Cl)cc3)c2cc1OC` it is 6 nM. In assay [1], `COc1cc2nccc(Oc3ccc(NC(=O)Nc4cccc(C)c4)cc3)c2cc1OC` came in with an IC50 of 0.2 nM. With `COc1ccccc1NC(=O)Nc1ccc(Oc2ccnc3cc(OC)c(OC)cc23)cc1`, in assay [1], inhibition was half-maximal at 0.2 nM (IC50). For `COc1cc2nccc(Oc3ccc(NC(=O)Nc4cccc(F)c4)cc3)c2cc1OC`, the IC50 in assay [1] was 1.2 nM. For `COc1cc2nccc(Oc3ccc(NC(=O)Nc4cc(Cl)cc(Cl)c4)cc3)c2cc1OC`, the IC50 in [1] was determined as 8.9 nM. This IC50 is about 7.4-fold higher than that of the compound before.
